# ChEMBL document CHEMBL1124174, “Substituted benzamides. 1. Potential nondopaminergic antagonists of chemotherapy-induced nausea and emesis” (J Med Chem, 1988)
# Values joined by “and” are separate entries in the source; they are usually repeats but may differ in a detail not shown here. Equal values may be shown once.
# Legend:
# [1] = target: D(2) dopamine receptor (Canis lupus familiaris) (UniProt Q9GJU1); assay: In vivo antagonism activity against dopamine D2 receptor was measured as emesis in dog when administered subcutaneously; format: functional, organism-based
# Canis familiaris [2] = assay: In vivo antagonism of cisplatin-induced emesis in dog measured as emetic episodes, twice the dose of 3 mg/kg in 3 dogs; format: functional, Canis lupus familiaris
# Outline: (§1)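 Nonfasted mature male or female beagles were dosed sc twice, 30 min before and 120 min after cisplatin (3 mg/kg iv; 3 mg/mL in warm 0.9% saline, used immediately). Emesis was observed up to 5 h; events within 2 min counted as one episode. Results were given as mean emetic episodes and % protection versus a dynamic control (historical and concurrent saline means pooled). t test versus saline.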
# Canis familiaris [3] = assay: In vivo antagonism of cisplatin-induced emesis in dog measured as emetic episodes, twice the dose of 6 mg/kg in 3 dogs; format: functional, Canis lupus familiaris
# Outline: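 Nonfasted mature male or female beagles received test compound or saline sc twice, 30 min before and 120 min after cisplatin (3 mg/kg iv; 3 mg/mL in warm 0.9% saline, used at once). Emesis observed up to 5 h. Emetic episode = expulsion of stomach content; events within 2 min counted as one. Protection calculated against a dynamic control (historical mean pooled with concurrent saline control).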
# Canis familiaris [4] = assay: In vivo antagonism of cisplatin-induced emesis in dog measured as percentage protection for twice the dose of 3 mg/kg in 2 dogs; format: functional, Canis lupus familiaris; outline: as §1
# Mustela putorius furo [5] = assay: In vivo antagonism of cisplatin-induced emesis in ferret measured as emetic episodes, twice the dose of 3 mg/kg and in 3 ferrets; format: functional
# Outline: (§2)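 Nonfasted castrated male Fitch ferrets (1–1.5 kg) had jugular catheters implanted ≥48 h earlier under anesthesia. Compounds or saline were given iv twice, 5 min before and 90 min after cisplatin (12 mg/kg iv; 12 mg/mL in warm 0.9% saline). Emesis was observed up to 4 h; events within 1 min counted as one episode. Results were given as mean emetic episodes and % protection versus a pooled historical/concurrent control. t test versus saline.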
# Mustela putorius furo [6] = assay: In vivo antagonism of cisplatin-induced emesis in ferret measured as percentage protection for twice the dose of 3 mg/kg and in 3 ferrets; format: functional; outline: as §2
# [7] = target: D(2) dopamine receptor (Rattus norvegicus) (UniProt P61169); assay: In vivo antagonism activity against D2 receptor was measured as stereotypy in rat when administered subcutaneously; format: functional, organism-based
# Outline: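 Male Long Evans rats (275 g) were dosed sc in dilute aqueous HCl (pH 4.5-5.5) 30 min before apomorphine (1 mg/kg sc).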
# [8] = target: D(2) dopamine receptor (Rattus norvegicus) (UniProt P61169); assay: In vivo antagonistic activity against dopamine D2 receptor was measured as catalepsy in rat when administered subcutaneously; format: functional, organism-based
# Outline: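 Male Long Evans rats (275 g) received graded sc doses in dilute aqueous HCl (pH 4.5-5.5). They were observed 180 min for catalepsy, scored when the animal stayed stationary ≥15 s on a four-cork template.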
# Canis familiaris [9] = assay: In vivo antagonism of cisplatin-induced emesis in dog measured as emetic episodes, twice the dose of 3 mg/kg in 2 dogs; format: functional, Canis lupus familiaris; outline: as §1
# D(2) dopamine receptor = D(2) dopamine receptor (Rattus norvegicus, UniProt P61169); assay: In vitro antagonistic activity against Dopamine receptor D2 was evaluated for the inhibition of [3H]spiperone binding
# Outline: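 Rat striatal membranes were prepared by differential centrifugation in 50 mM Tris pH 7.4 at 4 °C. Membrane protein (10 mg) was incubated 15 min at 37 °C with 0.1 nM [3H]spiperone and varying competitor concentrations. Buffer: 50 mM Tris HCl pH 7.5, 0.1% ascorbic acid, pargyline, 120 mM NaCl, 5 mM KCl, 2 mM CaCl2, 1 mM MgCl2. (+)-Butaclamol defined nonspecific binding. Bound ligand was collected by filtration and scintillation counted. IC50 by log-logit regression.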
# Canis familiaris [10] = assay: In vivo antagonism of cisplatin-induced emesis in dog measured as emetic episodes, twice the dose of 1 mg/kg in 2 dogs; format: functional, Canis lupus familiaris; outline: as §1
# Canis familiaris [11] = assay: In vivo antagonism of cisplatin-induced emesis in dog measured as percentage protection for twice the dose of 1 mg/kg in 2 dogs; format: functional, Canis lupus familiaris; outline: as §1
# Mustela putorius furo [12] = assay: In vivo antagonism of cisplatin-induced emesis in ferret measured as percentage protection for twice the dose of 0.3 mg/kg and in 3 ferrets; format: functional; outline: as §2
# Mustela putorius furo [13] = assay: In vivo antagonism of cisplatin-induced emesis in ferret measured as emetic episodes, twice the dose of 0. 3 mg/kg and in 3 ferrets; format: functional; outline: as §2
# Canis familiaris [14] = assay: In vivo antagonism of cisplatin-induced emesis in dog measured as percentage protection for twice the dose of 0.3 mg/kg in 2 dogs; format: functional, Canis lupus familiaris; outline: as §1
# Canis familiaris [15] = assay: In vivo antagonism of cisplatin-induced emesis in dog measured as emetic episodes, twice the dose of 6 mg/kg in 2 dogs; format: functional, Canis lupus familiaris; outline: as §1
# Canis familiaris [16] = assay: In vivo antagonism of cisplatin-induced emesis in dog measured as emetic episodes, twice the dose of 0.3 mg/kg in 2 dogs; format: functional, Canis lupus familiaris; outline: as §1
# Canis familiaris [17] = assay: In vivo antagonism of cisplatin-induced emesis in dog measured as percentage protection for twice the dose of 6 mg/kg in 2 dogs; format: functional, Canis lupus familiaris; outline: as §1
# Mustela putorius furo [18] = assay: In vivo antagonism of cisplatin-induced emesis in ferret measured as emetic episodes, twice the dose of 0.3 mg/kg and in 3 ferrets; format: functional; outline: as §2
# Mustela putorius furo [19] = assay: In vivo antagonism of cisplatin-induced emesis in ferret measured as emetic episodes, twice the dose of 1 mg/kg and in 3 ferrets; format: functional; outline: as §2
# Mustela putorius furo [20] = assay: In vivo antagonism of cisplatin-induced emesis in ferret measured as percentage protection for twice the dose of 1 mg/kg and in 3 ferrets; format: functional; outline: as §2
# Mustela putorius furo [21] = assay: In vivo antagonism of cisplatin-induced emesis in ferret measured as percentage protection for twice the dose of 3 mg/kg and in 2 ferrets; format: functional; outline: as §2
# Mustela putorius furo [22] = assay: in vivo antagonism of cisplatin-induced emesis in ferret measured as emetic episodes, twice the dose of 0.3 mg/kg and in 3 ferrets; format: functional
# Outline: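 Nonfasted castrated male Fitch ferrets (1–1.5 kg) carried jugular vein catheters implanted at least 48 h earlier under general anesthesia. Test compound or saline was given iv twice, 5 min before and 90 min after cisplatin (12 mg/kg iv; 12 mg/mL in warm saline). Emesis was watched for 4 h, with events within 1 min counted as one episode. % protection is relative to a pooled historical-plus-concurrent control, with t test versus saline.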
# D(2) dopamine receptor (Rattus norvegicus), sequence (P61169 whole entry): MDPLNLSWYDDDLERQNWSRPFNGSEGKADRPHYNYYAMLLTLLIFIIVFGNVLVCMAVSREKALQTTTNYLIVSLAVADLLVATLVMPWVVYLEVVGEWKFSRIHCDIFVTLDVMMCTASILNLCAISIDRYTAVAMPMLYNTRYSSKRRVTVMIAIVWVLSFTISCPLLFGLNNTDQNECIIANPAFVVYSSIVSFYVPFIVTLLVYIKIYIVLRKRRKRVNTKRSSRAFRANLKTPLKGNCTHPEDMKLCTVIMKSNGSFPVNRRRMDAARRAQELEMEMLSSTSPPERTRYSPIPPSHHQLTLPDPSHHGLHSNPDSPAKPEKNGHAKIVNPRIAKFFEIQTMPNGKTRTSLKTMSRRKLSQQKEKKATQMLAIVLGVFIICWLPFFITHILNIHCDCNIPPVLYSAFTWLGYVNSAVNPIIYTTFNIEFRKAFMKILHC
# D(2) dopamine receptor, sequence (P61169 whole entry): as above
# D(2) dopamine receptor (Canis lupus familiaris), sequence (Q9GJU1 whole entry): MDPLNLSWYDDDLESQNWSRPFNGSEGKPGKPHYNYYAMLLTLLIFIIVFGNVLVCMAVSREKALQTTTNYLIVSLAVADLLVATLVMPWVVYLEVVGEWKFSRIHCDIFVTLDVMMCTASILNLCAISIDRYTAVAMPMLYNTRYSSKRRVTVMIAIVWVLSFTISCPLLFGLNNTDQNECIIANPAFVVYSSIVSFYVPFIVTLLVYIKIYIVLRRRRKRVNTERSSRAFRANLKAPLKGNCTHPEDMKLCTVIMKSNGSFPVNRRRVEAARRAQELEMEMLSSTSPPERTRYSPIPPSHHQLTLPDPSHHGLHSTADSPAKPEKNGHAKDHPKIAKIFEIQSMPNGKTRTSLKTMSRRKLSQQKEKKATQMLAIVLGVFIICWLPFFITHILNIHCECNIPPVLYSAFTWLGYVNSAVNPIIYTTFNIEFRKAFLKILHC
Structure (SMILES),ED50 [1] [mg/kg],Emetic episodes (Mustela putorius furo [5]),Protection (Mustela putorius furo [6]) [%],ED50 [7] [mg/kg],ED50 [8] [mg/kg],IC50 (D(2) dopamine receptor) [µM],other results
C=CCN1CCCC1CNC(=O)c1cc2nn[nH]c2cc1OC (stereo unspecified) [ALIZAPRIDE],0.3,5,27,> 40,> 40,–,Emetic episodes (Canis familiaris [2]): 4.3; Emetic episodes (Canis familiaris [3]): 4.7; Protection (Canis familiaris [4]; 3 mg/kg): 69% and 66%
CCN(CC)CCNC(=O)c1cc(Cl)c(N)cc1OCC(=O)c1ccccc1,> 3,0,100,> 40,> 40,> 1,Emetic episodes (Canis familiaris [9]): 1.5; Protection (Canis familiaris [4]): 88%
CCN(CC)CCNC(=O)c1cc(Cl)c(N)cc1OCC(OC)OC,> 3,1.3,82,> 40,> 40,> 1,Emetic episodes (Canis familiaris [10]): 1.5; Protection (Canis familiaris [11]): 88%; Protection (Mustela putorius furo [12]): 0%; Emetic episodes (Mustela putorius furo [13]): 6.7
C=C(C)COc1cc(N)c(Cl)cc1C(=O)NCCN(CC)CC,> 3,2.3,70,> 40,> 40,> 1,Emetic episodes (Canis familiaris [9]): 4; Protection (Canis familiaris [4]): 68%
CCN(CC)CCNC(=O)c1cc(Cl)c(N)cc1OCC(C)=O,> 3,0.7,90,> 40,> 40,> 1,Protection (Canis familiaris [14]): 60%; Emetic episodes (Canis familiaris [15]): 0.5; Emetic episodes (Canis familiaris [16]): 5; Emetic episodes (Canis familiaris [10]): 1.5; Protection (Canis familiaris [11]): 92%; Protection (Canis familiaris [17]): 96%; Protection (Mustela putorius furo [12]): 44%; Emetic episodes (Mustela putorius furo [18]): 4; Emetic episodes (Mustela putorius furo [19]): 4.5; Protection (Mustela putorius furo [20]): 38%
CCN(CC)CCNC(=O)c1cc(Cl)c(N)cc1O,> 1,–,–,> 40,> 40,> 1,Emetic episodes (Canis familiaris [15]): 2; Protection (Canis familiaris [17]): 84%; Protection (Mustela putorius furo [21]): 40%
CCN(CC)CCNC(=O)c1cc(Cl)c(N)cc1OC[C@@H](C)O (stereo in doubt; 8e),–,–,–,–,–,> 1,Protection (Canis familiaris [14]; 0.3 mg/kg): 45%; Emetic episodes (Canis familiaris [16]; 0.3 mg/kg): 6.5; Emetic episodes (Canis familiaris [10]; 1 mg/kg): 1; Protection (Canis familiaris [11]; 1 mg/kg): 92%; Emetic episodes (Mustela putorius furo [22]): 6; Protection (Mustela putorius furo [18]; in the assay text read “in 2 ferrets” for “in 3 ferrets”): 18%; Emetic episodes (Mustela putorius furo [19]; 1 mg/kg): 2; Protection (Mustela putorius furo [20]; 1 mg/kg): 73%
